ChEMBL document CHEMBL4364289, “The structure-activity profile of mercaptobenzamides' anti-HIV activity suggests that thermodynamics of metabolism is more important than binding affinity to the target” (Eur J Med Chem, 2019)

Columns and labels:
[1] = (§1) Cytotoxicity against human CEM-SS cells assessed as reduction in cell viability incubated for 6 days by […]; assay type: cell-based; conditions: CEM-SS cells, read-out: TC50
Outline: (§2)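 Uninfected CEM-SS cells (2.5 × 10³/well) in RPMI with 10% FBS, 2 mM L-glutamine, penicillin/streptomycin, exposed to six serial compound concentrations for 6 days at 37 °C, 5% CO2. Viability read by XTT staining (OD 450/650 nm); TC50 derived from percent viability of uninfected drug-control wells.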

[2] = test system: Human immunodeficiency virus 1; test: Antiviral activity against HIV1 RF infected in human CEM-SS cells assessed as inhibition of viral replication incubated for 6 days by XTT assay; assay type: functional, organism-based
Outline: (§3)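 CEM-SS cells (2.5 × 10³/well) in RPMI with 10% FBS, 2 mM L-glutamine, penicillin/streptomycin; six serial compound concentrations added with HIV-1 RF titered to give 85–95% cell killing at day 6. AZT run in parallel as positive control. Incubated 6 days at 37 °C, 5% CO2; viability by XTT (OD 450/650 nm). EC50 from percent CPE reduction; SI = TC50/EC50.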

[3] = Selectivity index, ratio of TC50 for human CEM-SS cells to EC50 for HIV1 RF infected in human CEM-SS cells; assay type: toxicity, cell-based; conditions: for selectivity ratio: CEM-SS cells, read-out: Selectivity Index; outline: as §3
[4] = Drug metabolism of compound in glutathione assessed as 2-(3-amino 3-oxopropylcarbamoyl)benzenethiolate formation
[5] = Drug metabolism of compound in nucleophilic proteinogenic cysteines assessed as 2-(3-amino 3-oxopropylcarbamoyl)benzenethiolate formation
[6] = Prodrug activation in human PBMC cells assessed as 2-(3-amino 3-oxopropylcarbamoyl)benzenethiolate formation; assay type: cell-based
[7] = Drug metabolism of compound in phosphate buffer incubated for 12 hrs in presence of acetyl-1,2,13C2 CoA by 13C-NMR spectrometric method
Outline: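 Thiol and acetyl-1,2-13C2 CoA at 10:1 stoichiometric ratio incubated in degassed (helium-sparged) 0.1 M phosphate buffer pH 7.0 (4:1 H2O/D2O) with 2% DMF, 37 °C, 12 h in a sealed NMR tube. Equilibrium confirmed by 13C NMR monitoring; equilibrium constant for thiol–thioester exchange determined from spectra.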

[8] = Dissociation constant, pKa of compound; assay type: physicochemical
CEM-SS = test: as §1; assay type: cell-based; conditions: cem-ss, 144 h, read-out: TC50 (the source's name); outline: as §2
[9] = Human immunodeficiency virus 1, RF, CEM-SS, 144 h

Row | SMILES | CC50 at 144 h [1] [µM] | EC50 [2, 9] [µM] | selectivity ratio [3] | other results
1 | CCCC(=O)OCSc1ccccc1C(=O)NCC(N)=O | > 100 | 2.9 | – | –
2 | CCCC(=O)OCSc1ccccc1C(=O)NCC(=O)N(C)C | 38.3 | 4.7 | 8.15 | –
3 | CCCC(=O)OCSc1ccccc1C(=O)NCC(=O)NCC(N)=O | > 100 | 27.5 | > 3.64 | –
4 | CCCC(=O)OCSc1ccccc1C(=O)NC | 5.7 | > 100 | – | –
5 | CCCC(=O)OCSc1ccccc1C(=O)N[C@H]1CCC[C@@H]1C(N)=O (racemic) | 31.2 | – | – | EC50 [2]: 0.9 µM; Selectivity Index [3]: 34.7
6 | CCCCCNC(=O)CNC(=O)c1ccccc1SCOC(=O)CCC | 24.8 | 10.3 | 2.41 | –
7 | CCCC(=O)OCSc1ccccc1C(=O)N[C@@H]1CCC[C@@H]1C(N)=O | 90 | 1.8 | 50 | –
8 | CCCC(=O)OCSc1c(C)cccc1C(=O)NCCC(N)=O | – | > 100 | – | –
9 | CCCC(=O)OCSc1ccccc1C(=O)NCCCC(N)=O | 56.6 | 1.2 | 47.2 | –
10 | CC(=O)Sc1ccccc1C(=O)NCCC(N)=O | – | – | – | Ka [4]: 84 M⁻¹ s⁻¹; Ka [5]: 84 M⁻¹ s⁻¹
11 | CCCC(=O)OCSc1ccccc1C(=O)NCCCCC(N)=O | 51.7 | 3.7 | 14 | –
12 | CCCC(=O)OCSc1ccccc1C(=O)NCC(=O)NCC(=O)OC | > 100 | 4.9 | > 20.4 | –
13 | NC(=O)CCNC(=O)c1cccc(S)c1 | > 100 | > 100 | – | –
14 | CCCC(=O)OCSc1ccccc1C(=O)OCC(N)=O | 82.1 | > 100 | – | –
15 | CCCC(=O)OCSc1ccccc1C(=O)N[C@@H]1CCC[C@H]1C(N)=O | 43.7 | 1.7 | 25.7 | –
16 | CCCC(=O)OCSc1ccccc1C(=O)NCCC(N)=O | > 100 | 2.4 | – | Drug metabolism [6]: Metabolite_Detected
17 | CCCC(=O)OCSc1ccccc1C(=O)N(C)CC(=O)NC | 62.5 | > 100 | – | –
18 | CCCC(=O)OC[Se]c1ccccc1C(=O)NCC(N)=O | 6.8 | > 100 | – | –
19 | CCCC(=O)OCSc1ccccc1C(=O)Nc1ccc(C(N)=O)cc1 | 39 | 1.6 | 24.4 | –
20 | CCCC(=O)OCSc1ccccc1C(=O)N1CCC[C@H]1C(N)=O | > 100 | > 100 | – | –
21 | CCCC(=O)OCSc1ccccc1C(=O)NCCCCCCC(N)=O | 10.4 | 1 | 10.4 | –
22 | CCCC(=O)OCSc1ccccc1C(=O)N(C)CC(N)=O | 55.3 | > 100 | – | –
23 | CCCC(=O)OCSc1ccccc1C(=O)NCCNC(C)=O | 91.9 | 2.6 | 35.3 | –
24 | CCCC(=O)OCSc1ccccc1C(=O)NCCCCCCNC(C)=O | 8 | 1.5 | 5.33 | –
25 | CCCC(=O)OCSc1ccccc1C(=O)Nc1cccc(C(N)=O)c1 | 17.5 | 1.2 | 14.6 | –

Row | SMILES | CC50 at 144 h [1] [µM] | EC50 [2, 9] [µM] | selectivity ratio [3] | other results
26 | C#CCNC(=O)CNC(=O)c1ccccc1SCOC(=O)CCC | 95.4 | 4.7 | 20.3 | –
27 | CCCC(=O)OCSc1ccccc1C(=O)NCC(=O)NCCN(C)C | 76.9 | 6.6 | 11.6 | –
28 | NC(=O)CCNC(=O)c1ccccc1S | – | – | – | Ke [7]: 0.0023; pKa [8]: 5.83
29 | CCCC(=O)OC[Se]c1ccccc1C(=O)NCCC(N)=O | 10.5 | 8.6 | 1.22 | –
30 | CCCC(=O)OCSc1c(F)cccc1C(=O)NCCC(N)=O | – | > 100 | – | –
31 | CCCC(=O)OCSc1ccccc1C(=O)NCCCCCNC(C)=O | 9.2 | 3.9 | 2.36 | –
32 | CCCC(=O)OCSc1ccccc1C(N)=O | 12.4 | > 100 | – | –
33 | CCCC(=O)OCSc1ccccc1C(=O)NCCCCNC(C)=O | 17.4 | 0.57 | 30.5 | –
34 | CCCC(=O)OCSc1ccccc1C(=O)NCCCNC(C)=O | 21.1 | 1.1 | 19.2 | –
35 | CCCC(=O)OCSc1ccccc1C(=O)N(C)CC(=O)N(C)C | 57.3 | > 100 | – | –
36 | CCCC(=O)OCSc1ccc(OC(F)(F)F)cc1C(=O)NC(C)(C)C(N)=O | < 56.1 | – | – | –
37 | CCCC(=O)OCSc1ccc(OC)cc1C(=O)NCCC(N)=O | > 100 | 1.5 | – | –
38 | CCCC(=O)OCSc1ccccc1C(=O)Nc1ccccc1C(N)=O | 50.1 | 5.1 | 9.82 | –
39 | CCCC(=O)OCSc1ccccc1C(=O)NCC(=O)NC | > 100 | 1.4 | > 71.4 | –
40 | CCCC(=O)OCSc1ccccc1C(=O)NCC(=O)OC | 27.3 | > 100 | – | –
41 | CCCC(=O)OCSc1ccccc1C(=O)NC1(C(N)=O)CCCC1 | > 100 | < 8.2 | – | –
42 | CCCC(=O)OCSc1ccccc1C(=O)NCC(=O)NCc1ccccc1 | 29.3 | 4.8 | 6.1 | –
43 | CCCC(=O)OCSc1ccccc1C(=O)N[C@H]1CCC[C@H]1C(N)=O (racemic) | 89.9 | 5.32 | 16.9 | –
44 | CCCC(=O)OCSc1ccccc1CC(=O)NCC(N)=O | > 100 | > 100 | – | –
45 | CCCC(=O)OCSc1ccccc1C(=O)NCC(=O)NC(C)(C)C | 46.8 | 9.1 | 5.14 | –
46 | CCCC(=O)OCSc1ccccc1C(=O)NCC(=O)NC(C)C | 92 | 5 | 18.4 | –
47 | CCCC(=O)OCSc1ccccc1C(=O)NCCCCCC(N)=O | 16.3 | 3.1 | 5.26 | –
48 | CCCC(=O)OCSc1ccccc1C(=O)N[C@H]1CCC[C@@H]1C(N)=O | – | – | – | CC50 (CEM-SS): 43.3 µM; EC50 [2]: 2.9 µM; Selectivity Index [3]: 15
49 | CCCC(=O)OCSc1ccccc1C(=O)N[C@H]1CCC[C@H]1C(N)=O | – | – | – | CC50 (CEM-SS): 84.8 µM; EC50 [2]: 3 µM; Selectivity Index [3]: 28.3
